Measurements from ChEMBL document CHEMBL3576859, “Novel benzamide-based histamine h3 receptor antagonists: the identification of two candidates for clinical development” (ACS Med Chem Lett, 2015).

Assays:
[1] = molecular target: Voltage-gated inwardly rectifying potassium channel KCNH2 (Homo sapiens, UniProt Q12809); experiment: Displacement of [3H]-astemizole from human ERG expressed in HEK293 cells after 60 mins by scintillation counting analysis; assay type: cell-based
[2] = Clearance in Sprague-Dawley rat; assay type: ADME, organism-based; details: in vivo
[3] = Volume of distribution at steady state in Sprague-Dawley rat; assay type: ADME, organism-based; details: in vivo, read-out: Vdss
[4] = Half life in Sprague-Dawley rat at 1 mg/kg, iv; assay type: ADME, organism-based; details: in vivo
[5] = Oral bioavailability in Sprague-Dawley rat at 10 mg/kg; assay type: ADME, organism-based; details: in vivo
[6] = Metabolic stability in Sprague-Dawley rat liver microsomes assessed as compound remaining at 1 uM after 15 mins; assay type: ADME; details: read-out: Stability
Outline: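 Rat liver microsomes incubated with compound for 15 min. Stability expressed as percent of parent remaining.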

[7] = Metabolic stability in human liver microsomes assessed as compound remaining at 1 uM after 15 mins; assay type: ADME; details: read-out: Stability
Outline: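 Compound incubated with human liver microsomes for 15 min. Read-out is percent parent remaining.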

[8] = Drug uptake in Sprague-Dawley rat brain at 3 mg/kg, po measured at 1 hr; assay type: ADME, organism-based; details: read-out: Drug uptake
Outline: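 Rats dosed orally at 3 mg/kg. Brain drug concentration (μM) measured at 1 h post-dose.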

Rattus norvegicus [9] = experiment: Ex vivo histamine H3 receptor occupancy in Sprague-Dawley rat striatum at 3 mg/kg, po measured at 1 hr by autoradiographic analysis; assay type: functional
Outline: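 After a 3 mg/kg oral dose in rats, ex vivo H3 receptor occupancy was determined by autoradiography at 1 h. Values are mean ± SD.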

[10] = Apparent permeability across apical to basolateral side in human Caco2 cells at 10 uM after 60 mins by LC/MS/MS analysis; assay type: ADME, cell-based; details: Caco-2
Outline: (§1)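 Caco-2 monolayer permeability measured in both directions, apical-to-basolateral and basolateral-to-apical. Reported as P_app (×10−⁶ cm/s), given as A−B/B−A pairs.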

[11] = Apparent permeability across basolateral to apical side in human Caco2 cells at 10 uM […] by LC/MS/MS analysis; assay type: ADME, cell-based; details: Caco-2; outline: as §1
[12] = molecular target: Voltage-gated L-type calcium channel (Rattus norvegicus, UniProt P22002+Q02485+P27732); experiment: Binding affinity to rat L-type calcium channel at 1 uM
[13] = Inhibition of CYP450 in human liver microsomes; assay type: ADME
Rattus norvegicus [14] = experiment: Ex vivo histamine H3 receptor occupancy in Sprague-Dawley rat striatum at 10 mg/kg, sc by autoradiographic analysis; assay type: functional
Outline: (§2)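 Ex vivo H3 receptor occupancy measured after 10 mg/kg subcutaneous dosing in rats. Plasma Cmax was determined in parallel.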

Rattus norvegicus [15] = experiment: Ex vivo histamine H3 receptor occupancy in Sprague-Dawley rat striatum assessed as maximum plasma concentration required to cause >80% receptor occupancy at 10 mg/kg, sc; assay type: functional; outline: as §2
Homo sapiens = species on record: Homo sapiens; experiment: Ex vivo histamine H3 receptor occupancy in human assessed as plasma concentration required to cause maximal receptor occupancy; assay type: functional
Rattus norvegicus [16] = species on record: Rattus norvegicus; experiment: Toxicity in rat assessed as phospholipidosis; assay type: organism-based; details: in vivo
Canis familiaris = species on record: Canis familiaris; experiment: Toxicity in dog assessed as phospholipidosis; assay type: organism-based, Canis lupus familiaris; details: in vivo
[17] = Tmax in po dosed human; assay type: ADME, organism-based; details: in vivo
Outline: (§3)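 Humans given single oral doses. Time to peak plasma concentration and mean t1/2 were determined across the dose range (10–400 mg).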

[18] = Half life in human; assay type: ADME, organism-based; details: in vivo; outline: as §3
Rattus norvegicus [19] = species on record: Rattus norvegicus; experiment: Toxicity in rat assessed as phospholipidosis; details: in vivo

Chain of Voltage-gated inwardly rectifying potassium channel KCNH2 (Q12809 whole entry): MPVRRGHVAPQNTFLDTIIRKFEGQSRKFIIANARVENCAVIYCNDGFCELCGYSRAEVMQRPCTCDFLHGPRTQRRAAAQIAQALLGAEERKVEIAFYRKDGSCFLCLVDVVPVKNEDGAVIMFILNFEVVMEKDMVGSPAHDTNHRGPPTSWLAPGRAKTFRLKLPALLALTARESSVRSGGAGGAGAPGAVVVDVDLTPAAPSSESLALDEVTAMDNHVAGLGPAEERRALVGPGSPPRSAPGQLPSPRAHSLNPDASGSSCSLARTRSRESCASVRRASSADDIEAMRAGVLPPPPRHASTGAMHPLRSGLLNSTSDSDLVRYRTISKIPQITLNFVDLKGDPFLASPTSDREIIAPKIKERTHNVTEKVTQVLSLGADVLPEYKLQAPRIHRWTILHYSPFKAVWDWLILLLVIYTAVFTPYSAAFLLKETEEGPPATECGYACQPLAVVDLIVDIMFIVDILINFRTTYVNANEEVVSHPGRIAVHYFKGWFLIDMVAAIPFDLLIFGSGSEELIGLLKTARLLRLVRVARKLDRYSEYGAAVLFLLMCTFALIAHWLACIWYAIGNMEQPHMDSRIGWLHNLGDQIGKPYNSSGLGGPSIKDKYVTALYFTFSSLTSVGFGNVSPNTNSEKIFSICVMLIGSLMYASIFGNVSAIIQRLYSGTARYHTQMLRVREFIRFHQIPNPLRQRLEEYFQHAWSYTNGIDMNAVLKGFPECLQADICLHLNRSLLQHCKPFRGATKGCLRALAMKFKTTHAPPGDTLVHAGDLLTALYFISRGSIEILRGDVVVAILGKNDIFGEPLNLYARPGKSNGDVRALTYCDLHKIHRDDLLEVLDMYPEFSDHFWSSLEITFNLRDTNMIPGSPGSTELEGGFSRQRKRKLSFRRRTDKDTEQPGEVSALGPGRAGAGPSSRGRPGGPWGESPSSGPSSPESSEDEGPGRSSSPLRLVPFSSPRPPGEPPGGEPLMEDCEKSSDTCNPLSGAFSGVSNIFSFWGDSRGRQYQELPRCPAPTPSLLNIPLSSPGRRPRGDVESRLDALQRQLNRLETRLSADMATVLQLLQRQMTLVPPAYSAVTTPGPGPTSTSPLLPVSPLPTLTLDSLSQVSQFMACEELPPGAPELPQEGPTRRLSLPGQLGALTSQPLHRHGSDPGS

clearance [2]	Vd [3]	half-life [4]	bioavailability [5]	remaining at 0.25 h, 1 µM [6]	remaining at 0.25 h, 1 µM [7]	concentration at 1 h [8]	Papp A→B at 1 h, 10 µM [10]	Papp B→A at 10 µM [11]	Activity [12]	SMILES	IC50 [1]	Occ (Rattus norvegicus [9])	other results
113 mL/min/kg	20.3 L/kg	2.1 h	31%							O=C(c1ccc(CN2CCC(F)CC2)cc1)N1CCN(C2CCC2)CC1	> 10 µM		
41.4 mL/min/kg	3.9 L/kg	1.1 h	14%	26.8%	83.6%	540 nM				O=C(c1ccc(CN2CCC(F)CC2)cc1)N1CCN(C2CC2)CC1	> 10 µM	25%	
26.1 mL/min/kg	39.4 L/kg	20 h	52%			480 nM	12.4 ×10⁻⁶ cm/s	14.8 ×10⁻⁶ cm/s	Not Active	CC(C)N1CCN(C(=O)c2ccc(CN3CCCCC3)cc2)CC1	> 30 µM	90%	
21.6 mL/min/kg	1.7 L/kg	0.9 h	112%	44.1%	96.1%	2540 nM	108 ×10⁻⁶ cm/s	37.8 ×10⁻⁶ cm/s	Not Active	Cl.O=C(c1ccc(CN2CCOCC2)cc1)N1CCN(C2CC2)CC1	> 10 µM	58%	inhibition (INH) [13]: Not Active; Occ (Rattus norvegicus [14]): >80%; Activity (Rattus norvegicus [15]): 1933 ng/mL; Activity (Homo sapiens): 200 ng/mL; Activity (Rattus norvegicus [16]): Non-toxic; Activity (Canis familiaris): Non-toxic; Tmax [17]: 0.5 h; half-life [18]: 13.9 h; Activity (Rattus norvegicus [19]): Non-toxic
